KCNQ1 pot: potentiators or activators of KCNQ1 channel, primary screen, cell-based, thallium flux, high-throughput | Potassium voltage-gated channel subfamily KQT member 1 (Homo sapiens), P51787 | CHO-K1 KCNQ1, thallium flux FluxOR fluorescence; hits give high values | B-score at 10 µM | 310,000 tested, 0.35% active;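 active = fluorescence ratio B-score, a plate-corrected score, at least three library SD, with initial intensity B-score within 5 SD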
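Schedule – 37 °C overnight plating, 90-min dark dye load, 20-min compound pretreatment · System – stable KCNQ1 CHO-K1 line · Probe or stimulus – thallium- and potassium-containing depolarizing buffer · Measured by – kinetic FluxOR fluorescence, 10 s baseline plus 110 s post-stimulus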
KCNK9 inh: KCNK9 potassium channel inhibitors, primary screen, HEK293 cells, thallium flux; Potassium channel subfamily K member 9 (Homo sapiens), Q9NPC2; FluxOR thallium flux fluorescence; hits give low values; B-score at 10 µM; 310,000 tested, 1.2% active; AID 488922, 2010;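 active = ratio B-score over 3 SD below the library mean, with starting fluorescence within 5 SD of its mean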;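 note: negative B-score means less thallium flux so channel inhibition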
Target sequence (Q9NPC2 whole entry, looked up): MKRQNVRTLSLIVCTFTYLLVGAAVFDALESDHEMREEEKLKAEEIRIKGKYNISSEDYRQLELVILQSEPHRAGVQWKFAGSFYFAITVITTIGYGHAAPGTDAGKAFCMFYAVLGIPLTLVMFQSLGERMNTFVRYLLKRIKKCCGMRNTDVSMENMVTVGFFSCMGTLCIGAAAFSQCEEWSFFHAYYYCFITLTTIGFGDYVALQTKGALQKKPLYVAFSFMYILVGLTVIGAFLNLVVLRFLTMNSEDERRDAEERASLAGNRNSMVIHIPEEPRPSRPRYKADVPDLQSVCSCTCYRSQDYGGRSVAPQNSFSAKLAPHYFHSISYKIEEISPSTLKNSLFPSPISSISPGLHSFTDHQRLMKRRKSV
KCNQ1 block: inhibitors of human KCNQ1 channel, primary screen, cell-based, thallium flux, high-throughput; CHO-K1 KCNQ1, FluxOR thallium flux fluorescence; hits give high values; 310,000 tested, 1.3% active; B-score at 10 µM; Potassium voltage-gated channel subfamily KQT member 1 (Homo sapiens), P51787; AID 2642, 2010;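 active = compounds whose thallium flux B-score, printed positive for inhibition, exceeds three library SD while starting fluorescence stays within three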;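 note: channel opened by potassium depolarization with thallium stimulus after 20 min compound exposure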
KCNK3 inh: human KCNK3 channel inhibitors, primary screen, CHO cells, FluxOR thallium flux, B-score; FluxOR fluorescence; hits give low values; 340,000 tested, 0.84% active; B-score at 10 µM;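 active = B-score under library mean minus 4 SD, starting fluorescence ratio at most library mean plus 5 SD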;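 note: more negative B-score means stronger inhibition of thallium flux through KCNK3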
Kir21 inh: inhibitors of mouse Kir2.1 inward-rectifier potassium channel | Inward rectifier potassium channel 2 (Mus musculus), P35561 | B-score at 10 µM | HEK293-Kir2.1, FluxOR thallium flux fluorescence; hits give low values | 310,000 tested, 0.85% active;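 active = fluorescence ratio B-score at or below minus 3 SD of library scores, with starting-brightness B-score within 2 SD, cut at about -4.2 in these data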;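 note: channel flux triggered by added potassium and thallium sulfate stimulus; B-score of peak minus minimum fluorescence over baseline after thallium stimulus; more negative B-score means stronger Kir2.1 block with less thallium influx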
hERG rescue: hERG rescue from dofetilide block, primary screen, cell-based, CHO-hERG, FluxOR thallium flux, dofetilide IC70. 310,000 tested, 0.51% active. dofetilide IC70 present. Voltage-gated inwardly rectifying potassium channel KCNH2 (Homo sapiens), Q12809. AID 1511, 2009. activation (rescue from dofetilide block), less the hit threshold, % at 10 µM;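 active = activation above the mean of controls blocked by dofetilide plus 5 SD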;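 note: thallium influx through hERG after potassium depolarization seen as dye fluorescence rise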
KCNK9 inh conf: KCNK9 potassium channel inhibitors, confirmation, HEK293 cells, thallium flux, duplicate; shares compounds with KCNK9 inh; FluxOR thallium flux fluorescence; inhibition, % at 10 µM; 4,900 tested, 43% active; AID 492992, 2010;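 active = thallium signal inhibited by more than 5 SD of the compound-free buffer control wells, on both duplicate plates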;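 note: 0% = assay buffer control wells without compound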
Kir21 sel: mouse Kir2.1 channel inhibition, confirmation, selectivity assay for KCNK9 modulator project, cell-based, HEK293, thallium flux; shares compounds with KCNK9 inh; Kir2.1 cells, FluxOR thallium flux fluorescence; inhibition, % at 10 µM; 4,900 tested, 4% active;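 active = thallium signal drop more than 5 SD beyond the mean of the no-compound control wells, seen in both duplicate plates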;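 note: signal is fluorescence rise after thallium addition divided by baseline fluorescence; plate controls were assay buffer only for no effect and full block by chlorpromazine control for full effect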
HEK293 Tl ctr: thallium flux in non-induced HEK293 cells, confirmation, counter-screen for KCNK9 inhibitor project, cell-based, second counter screen, non-induced KCNK9-HEK293; 4,900 tested, 40% active; shares compounds with KCNK9 inh; inhibition, % at 10 µM; FluxOR thallium flux;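 active = thallium signal drop beyond 5 SD of the untreated control mean, on both duplicate plates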;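 note: plate controls were buffer only IC0 wells for no effect and SID17386958 at its maximal inhibitory level for full effect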
* = called active by the depositor; i = inactive; · = no result given. Rows were chosen to be rich in hits. Some 3.8% of all compounds tested hit in one or more screens of this group.

SMILES	KCNQ1 pot	KCNK9 inh	KCNQ1 block	KCNK3 inh	Kir21 inh	hERG rescue	KCNK9 inh conf	Kir21 sel	HEK293 Tl ctr
O=C(CC(CC(=O)c1ccccc1)C(=O)O)c1ccccc1	i	i	i	i	0.09	-15	·	·	·
Cc1cc(N/N=C/c2ccc(Cl)cc2)nc(NCc2ccccc2)n1	i	i	i	i	1.2	-3	·	·	·
Cc1ccc(S(=O)(=O)NCCC(=O)N2CCC(Cc3ccccc3)CC2)cc1	i	i	i	i	0.56	-11	·	·	·
Cc1sc2ncnc(N3CCC(C(=O)Nc4nnc(CC(C)C)s4)CC3)c2c1C	i	i	i	i	2.3	-5	·	·	·
CC(C)C1C(=O)CC(c2ccccc2)NC1c1ccccc1 (stereo not given)	i	-11*	i	i	0.13	-5	40%*	i	i
CCC(=O)Nc1cccc(-n2nnnc2SCC(=O)c2ccc(C)c(C)c2)c1	i	i	i	i	-2.1	-7	·	·	·
CCCCC(CC)COC1(c2ccccc2)OC(=O)c2ccccc21 (stereo not given)	i	-18*	i	i	-0.12	-6	76%*	i	50%*
O=C(N/N=C\c1cc([N+](=O)[O-])ccc1N1CCCC1)c1ccccn1	i	i	i	i	0.38	-5	·	·	·
Cc1ccc2c(c1)N(C(=O)CCC(=O)N1CCN(c3cccc(C)c3C)CC1)CCO2	i	i	i	i	0.83	-14	i	i	i
CCc1nc(SCC(=O)N2c3ccccc3Sc3ccccc32)c2ccccc2n1	i	i	i	i	0.05	-6	·	·	·
COc1ccc(NC(=O)c2cccnc2SC)cc1S(=O)(=O)N1CCCCC1	i	i	i	i	-0.64	-6	·	·	·
Cc1cc(C(=O)COC(=O)c2ccc(Br)o2)c(C)n1Cc1ccco1	i	i	i	·	0.54	-8	i	i	i
C/C(=N\NC(=O)c1cccc(S(=O)(=O)N2CCCC2)c1)c1cccs1	i	i	i	i	-3.2	-7	·	·	·
Cc1ccc(/C=N/NC(=O)c2ccccc2OCc2cccc(Br)c2)o1	i	-10*	i	i	-1.3	-11	30%*	i	i
COc1cccc(CNC(=S)Nc2ccc(Cl)cc2C)c1	i	i	i	i	-0.64	-2	·	·	·
O=C(CCNC(=O)c1ccccc1Cl)Nc1nc(-c2ccc3ccccc3c2)cs1	i	-8.2*	i	i	-1.1	-8	42%*	i	i
Cc1ccc(Cl)cc1N1CCN(CC(=O)NC2CCCc3ccccc32)CC1 (stereo not given)	i	i	i	i	0.01	-5	i	i	i
COC(=O)CSc1nc(SCc2ccccc2Cl)nc2c1CCCC2	i	i	i	i	0.13	-4	i	i	i
CCCc1ccc(Oc2cn[nH]c2-c2ccc(O)c(C)c2O)cc1	i	-9.9*	i	i	-0.03	-16	56%*	i	44%*
Cc1cccc(NS(=O)(=O)c2cc(C(=O)N3CCc4ccccc4C3)ccc2Cl)c1C	i	-15*	i	i	-0.56	-2	68%*	i	i
CCC(OCC(O)CN1CCN(CCN2C(=O)c3cccc4cccc(c34)C2=O)CC1)c1ccccc1 (stereo not given)	i	i	i	i	-0.91	-18	i	i	i
O=C1c2ccccc2C(=O)N1CCCCSc1nc2ccccc2o1	i	i	i	i	1.1	-6	i	i	i
COc1ccc(NC(=O)Cn2ncn3nc(-c4ccc(OC)cc4)cc3c2=O)cc1	i	i	i	i	2.9	-7	·	·	·
COc1ccc(/C=N/NC(=O)CSc2nnc(CCCc3ccc(OC)c(C)c3)o2)cc1	i	i	i	i	1.9	-16	i	i	i
COc1cccc(NC(=O)COC(=O)c2sccc2C)c1	·	·	·	i	·	·	·	·	·
SMILES	KCNQ1 pot	KCNK9 inh	KCNQ1 block	KCNK3 inh	Kir21 inh	hERG rescue	KCNK9 inh conf	Kir21 sel	HEK293 Tl ctr
Cc1cc(C(=O)N2CCCC(N3CCN(c4cccc(Cl)c4)CC3)C2)nn1C (stereo not given)	i	i	i	i	0.57	-6	·	·	·
Cc1ccc(NC(=S)N(CCN(C)C)C(C)c2ccco2)cc1C (stereo not given)	i	i	i	i	-0.16	-6	·	·	·
Cc1cc2c(=O)n(CC(=O)NCC(=O)N3CCN(Cc4ccccc4)CC3)cnc2s1	i	-11*	i	i	0.75	-6	i	i	i
COc1ccc(C)cc1NC(=O)CCNS(=O)(=O)c1cccc(C(F)(F)F)c1	i	i	i	i	-2.6	-12	·	·	·
Cc1cc(C)c(S(=O)(=O)NCCSCc2ccco2)c(C)c1	·	·	·	i	·	·	·	·	·
O=c1c2sccc2nc(SCc2ccc([N+](=O)[O-])cc2)n1Cc1ccccn1	i	-9.6*	i	i	-1.6	-12	74%*	i	28%*
COCc1cc(C)nc(SCc2ccc(F)cc2)c1C#N	i	i	i	i	-1.1	-2	·	·	·
CN1CCN(S(=O)(=O)c2ccc3c(c2)CC(=O)N3C)CC1	i	-10*	i	i	3	-7	35%*	i	i
C#CCn1c(S(=O)(=O)Cc2ccc(C)cc2)nc(-c2ccccc2)c1-c1ccccc1	i	-12*	i	i	1.1	-14	59%*	i	36%*
